Test results taken from ChEMBL document CHEMBL1134336, “Synthesis and SAR of a new series of COX-2-selective inhibitors: pyrazolo[1,5-a]pyrimidines” (J Med Chem, 2001).

Assays:
[1] = molecular target: T1, Prostaglandin G/H synthase 2 (Homo sapiens) (UniProt P35354); assay: Percentage of inhibition of Prostaglandin G/H synthase 2 activity in human whole blood (HWB) at 1 uM; assay type: tissue-based
T1 sequence (whole entry): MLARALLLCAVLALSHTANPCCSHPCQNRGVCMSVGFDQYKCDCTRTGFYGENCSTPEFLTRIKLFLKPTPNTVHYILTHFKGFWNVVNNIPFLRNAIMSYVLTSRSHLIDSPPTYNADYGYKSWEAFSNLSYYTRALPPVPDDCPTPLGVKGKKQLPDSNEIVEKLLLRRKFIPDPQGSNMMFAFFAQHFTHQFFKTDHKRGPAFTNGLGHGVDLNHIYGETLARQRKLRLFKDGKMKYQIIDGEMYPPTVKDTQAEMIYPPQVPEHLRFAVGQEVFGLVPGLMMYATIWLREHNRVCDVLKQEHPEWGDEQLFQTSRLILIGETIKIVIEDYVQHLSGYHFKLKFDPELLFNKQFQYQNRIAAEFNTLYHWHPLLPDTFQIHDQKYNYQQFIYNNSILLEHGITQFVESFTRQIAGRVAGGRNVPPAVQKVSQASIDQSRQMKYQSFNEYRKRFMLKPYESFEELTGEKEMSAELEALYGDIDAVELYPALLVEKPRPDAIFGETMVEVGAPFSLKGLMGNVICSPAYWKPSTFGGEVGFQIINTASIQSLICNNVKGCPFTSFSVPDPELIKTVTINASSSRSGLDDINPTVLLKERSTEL
Method in brief: (§1)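 COX-2: human whole blood stimulated with lipopolysaccharide 026:B6, 37 °C, 24 h, with aspirin (20 µg/mL) to block COX-1. PGE2 by enzyme immunoassay after centrifugation. Run in duplicate or repeated.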

[2] = molecular target: T1, Prostaglandin G/H synthase 2 (Homo sapiens); assay: Percentage inhibition of Prostaglandin G/H synthase 2 activity in human whole blood (HWB) at 10 uM; assay type: tissue-based; method in brief: as §1
[3] = molecular target: T2, Prostaglandin G/H synthase 1 (Homo sapiens, UniProt P23219); assay: Percentage of inhibition of Prostaglandin G/H synthase 1 activity in human whole blood (HWB) at 10 uM; assay type: tissue-based
Method in brief: (§2)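 COX-1: human blood left to clot spontaneously 5 h at 37 °C, then A23187 (5 μM) 30 min further. Stopped at 0 °C with EGTA/MeOH; supernatant TXB2 by enzyme immunoassay. Run in duplicate or repeated.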

[4] = molecular target: T2, Prostaglandin G/H synthase 1; assay type: cell-based, U-937
[5] = molecular target: T2, Prostaglandin G/H synthase 1; assay: Percentage of inhibition of Prostaglandin G/H synthase 1 activity in human whole blood (HWB) at 1 uM; assay type: tissue-based; method in brief: as §2

T2 sequence (P23219 whole entry): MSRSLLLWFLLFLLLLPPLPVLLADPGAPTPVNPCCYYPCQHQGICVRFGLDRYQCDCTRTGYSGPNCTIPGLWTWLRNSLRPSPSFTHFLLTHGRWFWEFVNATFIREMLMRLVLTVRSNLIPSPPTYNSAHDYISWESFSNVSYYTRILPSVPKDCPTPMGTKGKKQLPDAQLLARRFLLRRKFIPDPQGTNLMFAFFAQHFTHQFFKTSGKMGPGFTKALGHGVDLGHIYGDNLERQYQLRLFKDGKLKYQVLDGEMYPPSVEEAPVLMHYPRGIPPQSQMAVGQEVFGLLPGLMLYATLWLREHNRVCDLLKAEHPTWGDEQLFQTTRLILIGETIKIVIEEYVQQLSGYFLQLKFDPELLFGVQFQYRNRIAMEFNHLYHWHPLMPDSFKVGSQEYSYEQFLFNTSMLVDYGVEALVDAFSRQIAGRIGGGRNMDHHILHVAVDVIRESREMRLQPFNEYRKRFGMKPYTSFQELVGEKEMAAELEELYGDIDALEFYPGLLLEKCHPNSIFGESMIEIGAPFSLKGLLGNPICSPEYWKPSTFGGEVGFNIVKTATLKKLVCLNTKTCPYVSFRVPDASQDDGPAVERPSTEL

Row | SMILES | inhibition [1] [%] | inhibition [2] [%] | inhibition [3] [%] | IC50 [4] [µM] | inhibition [5] [%]
1 | CS(=O)(=O)c1ccc(-c2nn3c(C(F)(F)F)ccnc3c2-c2ccc(F)cc2)cc1 | 3.5 | 90.6 | 0 | – | –
2 | Cc1cc(C(F)(F)F)nc2c(-c3ccc(F)cc3)c(-c3ccc(S(C)(=O)=O)cc3)nn12 | – | 57.2 | 2.5 | – | –
3 | CCCc1ccnc2c(-c3ccc(F)cc3)c(-c3ccc(S(C)(=O)=O)cc3)nn12 | 32.2 | 56.1 | 37.3 | – | –
4 | Cc1cnc2c(-c3ccc(F)cc3)c(-c3ccc(S(C)(=O)=O)cc3)nn2c1CO | 56.5 | 100 | 42.7 | – | –
5 | CCCCc1cc(C)nc2c(-c3ccc(F)cc3)c(-c3ccc(S(C)(=O)=O)cc3)nn12 | 11 | 58.3 | 0 | – | –
6 | Cc1cc(O)n2nc(-c3ccc(S(C)(=O)=O)cc3)c(-c3ccc(F)cc3)c2n1 | – | 21.9 | 8.1 | – | –
7 | Cc1cn2c(-c3ccc(F)cc3)c(-c3ccc(S(C)(=O)=O)cc3)nc2c(C)n1 | 0 | 82.4 | 0 | – | –
8 | Cc1cc2c(nc(-c3ccc(S(C)(=O)=O)cc3)n2-c2ccc(F)cc2)c(C)n1 | – | 4.3 | 0 | – | –
9 | Cc1ccn2nc(-c3ccc(S(C)(=O)=O)cc3)c(-c3ccc(F)cc3)c2n1 | – | – | 19 | > 10 | –
10 | CS(=O)(=O)c1ccc(-c2nn3cccnc3c2-c2ccc(F)cc2)cc1 | – | 36.2 | 35 | > 10 | –
11 | Cc1cnn2c(-c3ccc(F)cc3)c(-c3ccc(S(C)(=O)=O)cc3)nc2c1C | 37.3 | 100 | 0 | – | –
12 | CCCCc1cc(C)n2nc(-c3ccc(S(C)(=O)=O)cc3)c(-c3ccc(F)cc3)c2n1 | 51.5 | 100 | 86.2 | – | 6.8
13 | Cc1cnc2c(-c3ccc(F)cc3)c(-c3ccc(S(N)(=O)=O)cc3)nn2c1C | 22.5 | 99.1 | 22 | – | –
14 | CS(=O)(=O)c1ccc(-c2nn3c4c(cnc3c2-c2ccc(F)cc2)CSC4)cc1 | 25 | 93.6 | 0 | – | –
15 | CS(=O)(=O)c1ccc(-c2nc3cnccn3c2-c2ccc(F)cc2)cc1 | – | 42.5 | 6 | – | –
16 | Cc1cc(C(=O)O)nc2c(-c3ccc(F)cc3)c(-c3ccc(S(C)(=O)=O)cc3)nn12 | – | 24.6 | 33.5 | – | –
17 | CC(=O)c1cnc2c(-c3ccc(F)cc3)c(-c3ccc(S(C)(=O)=O)cc3)nn2c1C | 60.8 | 100 | 71.1 | – | –
18 | Cc1c(Br)cnc2c(-c3ccc(F)cc3)c(-c3ccc(S(C)(=O)=O)cc3)nn12 | 84.3 | 100 | 83.8 | – | 18.9
19 | CS(=O)(=O)c1ccc(-c2nn3c4c(cnc3c2-c2ccc(F)cc2)CCCC4)cc1 | 57.7 | 100 | 40.4 | – | –
20 | CCOC(=O)c1cc(C)n2nc(-c3ccc(S(C)(=O)=O)cc3)c(-c3ccc(F)cc3)c2n1 | – | 41 | 8 | – | –
21 | CS(=O)(=O)c1ccc(-c2nn3c4c(cnc3c2-c2ccc(F)cc2)SCC4)cc1 | 14.8 | 90.7 | 7 | – | –
22 | CCCc1c(C(=O)O)cnc2c(-c3ccc(F)cc3)c(-c3ccc(S(C)(=O)=O)cc3)nn12 | 31.9 | 0 | 7.4 | – | –
23 | Cc1ccnc2c(-c3ccc(F)cc3)c(-c3ccc(S(C)(=O)=O)cc3)nn12 | – | – | 50.5 | > 10 | –
24 | Cc1ccn2c(-c3ccc(F)cc3)c(-c3ccc(S(C)(=O)=O)cc3)nc2n1 | – | 50.7 | 13.5 | – | –
25 | Cc1cnc2c(-c3ccc(F)cc3F)c(-c3ccc(S(C)(=O)=O)cc3)nn2c1C | 61.1 | 100 | 80.8 | – | –
26 | Cc1cc(C)n2nc(-c3ccc(S(C)(=O)=O)cc3)c(-c3ccc(F)cc3)c2n1 | – | – | 8.3 | > 10 | –
27 | CCc1nnc2c(-c3ccc(F)cc3)c(-c3ccc(S(C)(=O)=O)cc3)nn2c1CC | 50.9 | 100 | 88.7 | – | –
28 | CS(=O)(=O)c1ccc(-c2nn3c4c(cnc3c2-c2ccc(F)cc2)CCC4)cc1 | 48.3 | 90.4 | 0 | – | –

Row | SMILES | inhibition [1] [%] | inhibition [2] [%] | inhibition [3] [%] | IC50 [4] [µM] | inhibition [5] [%]
29 | CCCCc1cnnc2c(-c3ccc(F)cc3)c(-c3ccc(S(C)(=O)=O)cc3)nn12 | 0.9 | 89.7 | 69.8 | – | –
30 | Cc1ccc(-c2c(-c3ccc(S(C)(=O)=O)cc3)nn3c(C)c(C)cnc23)cc1 | 87.6 | 100 | 54.2 | – | –
31 | CCCc1c(C)nnc2c(-c3ccc(F)cc3)c(-c3ccc(S(C)(=O)=O)cc3)nn12 | 17.9 | 95 | 18.7 | – | –
32 | CS(=O)(=O)c1ccc(-c2nc3cccnn3c2-c2ccc(F)cc2)cc1 | – | 61.2 | 47 | – | –
33 | COc1cc(C)nc2c(-c3ccc(F)cc3)c(-c3ccc(S(C)(=O)=O)cc3)nn12 | – | 0 | 0 | – | –
34 | Cc1ccn2c(-c3ccc(F)cc3)c(-c3ccc(S(C)(=O)=O)cc3)nc2c1C | 59.3 | 66.7 | 0 | – | –
35 | CCCCc1nccn2c(-c3ccc(F)cc3)c(-c3ccc(S(C)(=O)=O)cc3)nc12 | – | 0 | 9.8 | – | –
36 | Cc1cn2nc(-c3ccc(S(C)(=O)=O)cc3)c(-c3ccc(F)cc3)c2nc1C | – | – | 32.6 | > 10 | –
37 | Cc1c(C(=O)O)cnc2c(-c3ccc(F)cc3)c(-c3ccc(S(C)(=O)=O)cc3)nn12 | – | 56.3 | 8.3 | – | –
38 | Cc1nc(C)n2nc(-c3ccc(S(C)(=O)=O)cc3)c(-c3ccc(F)cc3)c2n1 | 18.1 | 90.3 | 4.75 | – | –
39 | CCCc1cnnc2c(-c3ccc(F)cc3)c(-c3ccc(S(C)(=O)=O)cc3)nn12 | 43.9 | 100 | 29.3 | – | –
40 | Cc1nnc2c(-c3ccc(F)cc3)c(-c3ccc(S(C)(=O)=O)cc3)nn2c1C | 40.5 | 100 | 1.2 | – | –
41 | Cc1c(CF)cnc2c(-c3ccc(F)cc3)c(-c3ccc(S(C)(=O)=O)cc3)nn12 | 4.4 | 84.6 | 7.3 | – | –
42 | CCc1nnc2c(-c3ccc(F)cc3)c(-c3ccc(S(C)(=O)=O)cc3)nn2c1C | 74.9 | 100 | 61.9 | – | –
43 | CS(=O)(=O)c1ccc(-c2nc3cnccc3n2-c2ccc(F)cc2)cc1 | – | 21.3 | 34.3 | – | –
44 | Cc1c(C(F)(F)F)cnc2c(-c3ccc(F)cc3)c(-c3ccc(S(C)(=O)=O)cc3)nn12 | 69 | 100 | 100 | – | 53.9
45 | CCc1cnc2c(-c3ccc(F)cc3)c(-c3ccc(S(C)(=O)=O)cc3)nn2c1C | 50.3 | 100 | 91.8 | – | 0
46 | CCc1c(C)cnc2c(-c3ccc(F)cc3)c(-c3ccc(S(C)(=O)=O)cc3)nn12 | 62.3 | 100 | 82.8 | – | –
47 | Cc1cnc2c(-c3ccc(F)cc3)c(-c3ccc(S(C)(=O)=O)cc3)nn2c1-c1ccccc1 | – | 12.3 | 0 | – | –
48 | Cc1cc(Cl)n2nc(-c3ccc(S(C)(=O)=O)cc3)c(-c3ccc(F)cc3)c2n1 | – | 14.3 | 32.5 | – | –
49 | Cc1cnc2c(-c3ccc(F)c(F)c3)c(-c3ccc(S(C)(=O)=O)cc3)nn2c1C | 100 | 100 | 36.3 | – | –
50 | CCCCc1nc(C)nc2c(-c3ccc(F)cc3)c(-c3ccc(S(C)(=O)=O)cc3)nn12 | – | 54.6 | 7.7 | – | –
51 | Cc1nc2c(-c3ccc(F)cc3)c(-c3ccc(S(C)(=O)=O)cc3)nn2c(Cl)c1C | – | 45.8 | 1.2 | – | –
52 | CS(=O)(=O)c1ccc(-c2nn3c(-c4ccccc4)ccnc3c2-c2ccc(F)cc2)cc1 | 0 | 90.4 | 5.7 | – | –
53 | Cc1cnc2c(-c3ccc(F)c(F)c3)c(-c3ccc(S(N)(=O)=O)cc3)nn2c1C | 97.2 | 100 | 68.2 | – | –
54 | Cc1nc2c(-c3ccc(F)cc3)c(-c3ccc(S(C)(=O)=O)cc3)nn2c(C)c1C | – | – | 61.3 | > 10 | –
55 | Cc1cnc2c(-c3ccc(F)cc3)c(-c3ccc(S(C)(=O)=O)cc3)nn2c1 | – | – | 8.2 | > 10 | –
